The subject of one data set is B16-F10. Put plainly: Cytotoxicity against mouse B16F10 cells assessed as reduction in cell viability at 5 to 10 uM incubated for 24 hrs by WST8 assay. Type of data set: cell-based. The note with it: b16-f10, 24 h. In outline: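 B16F10 cells seeded at 5x10^4 per well in DMEM with 10% FBS and penicillin/streptomycin, 37 °C, 5% CO2, and grown 24 h. Exposed to 0, 5, 10 or 25 µM for 24 h. WST-8 reagent added for 1 h, OD read at 450 nm. Viability expressed as % of untreated cells. Three repeats.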
In the case of `O=C(O)/C(=C/c1ccc(O)cc1O)c1ccccc1`, the Activity entry is reported as “Non-Toxic”.

The target of another data set is T1, Tyrosinase (Mus musculus) (UniProt P11344).
T1 sequence (whole entry): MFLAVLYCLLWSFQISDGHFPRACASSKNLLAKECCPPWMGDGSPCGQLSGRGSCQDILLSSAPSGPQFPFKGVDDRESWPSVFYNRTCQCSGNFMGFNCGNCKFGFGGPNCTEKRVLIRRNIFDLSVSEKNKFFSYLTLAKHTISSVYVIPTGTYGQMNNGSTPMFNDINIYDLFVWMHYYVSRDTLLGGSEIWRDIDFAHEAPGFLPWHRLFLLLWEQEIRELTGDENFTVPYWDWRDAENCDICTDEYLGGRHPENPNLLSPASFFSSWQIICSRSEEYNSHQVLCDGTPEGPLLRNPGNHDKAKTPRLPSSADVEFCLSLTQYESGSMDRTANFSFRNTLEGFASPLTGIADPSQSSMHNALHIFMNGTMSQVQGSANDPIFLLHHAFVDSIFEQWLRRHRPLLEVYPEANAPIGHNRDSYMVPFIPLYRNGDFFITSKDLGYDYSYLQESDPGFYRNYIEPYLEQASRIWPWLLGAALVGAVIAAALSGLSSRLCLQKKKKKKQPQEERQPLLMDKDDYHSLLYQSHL
Put plainly: Inhibition of tyrosinase in alpha-MSH-stimulated mouse B16F10 cells incubated for 24 hrs relative to untreated control.
Conditions: not given
In outline:
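B16F10 cells seeded at 5x10^4 per well and grown 24 h at 37 °C, 5% CO2. […] Cells PBS-washed, lysed in PMSF/Triton X-100 buffer, frozen at −80 °C, spun 12,000 rpm 4 °C. Supernatant incubated with L-dopa 30 min at 37 °C, OD read at 500 nm. Triplicate.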
Broadly, the inhibition is the percentage by which the read-out fell short of the control. As for `O=C(O)/C(=C/c1ccc(O)cc1O)c1ccccc1`, the inhibition entry is “Dose-dependent effect”.

Test system in another data set: not listed separately
Put plainly: Antioxidant activity assessed as DPPH radical scavenging activity at 1 mM after 30 mins under dark condition relative to untreated control. It is filed as functional.
Conditions: not given
In outline:
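Test compounds dissolved in DMSO, mixed 1:9 (v/v) with 0.2 mM DPPH in methanol to a tested level of 1 mM. Incubated 30 min in the dark. Absorbance read at 517 nm. Scavenging % = (Ac−As)×100/Ac against untreated control. L-ascorbic acid used as positive control. Triplicate.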
(In general: The DPPH test is a chemical assay of radical scavenging.)
With `O=C(O)/C(=C/c1ccccc1O)c1ccccc1`, the inhibition was found to be 4.43%.
On the same count and under the same terms, as for `Cc1cc(/C=C(/C(=O)O)c2ccccc2)ccc1O`, the figure is 78.1%; as for `O=C(O)/C(=C\c1cc(Br)c(O)c(Br)c1)c1ccccc1`, 11.6%.
On the same count and under the same terms, with `COc1cc(/C=C(/C(=O)O)c2ccccc2)ccc1O` the figure was 81.6%.
Regarding `O=C1O[C@H]([C@@H](O)CO)C(O)=C1O`, the inhibition came to 84.6%.
The same measure, in the same setting: as for `O=C(O)/C(=C/c1ccc(O)cc1O)c1ccccc1`, the figure is 52.1%; as for `O=C(O)/C(=C/c1ccc(O)cc1)c1ccccc1`, 6.04%; as for `O=C(O)/C(=C/c1ccc(O)c(Br)c1)c1ccccc1`, 19.4%.
Still for that read-out and setting: with `CCOc1cc(/C=C(/C(=O)O)c2ccccc2)ccc1O` the figure was 43.6%; with `COc1ccc(/C=C(/C(=O)O)c2ccccc2)cc1`, 5.68%.
Same read-out and setting: with `COc1ccc(/C=C(/C(=O)O)c2ccccc2)cc1O` the figure was 24%; with `COc1ccc(/C=C(/C(=O)O)c2ccccc2)cc1OC`, 10.2%.
As for `O=C(O)/C(=C/c1ccc(O)c(O)c1)c1ccccc1`, the inhibition was 83.7%.
Same read-out and setting: with `O=C(O)/C(=C/c1cccc(O)c1)c1ccccc1` the figure was 12.4%; with `COc1cc(/C=C(/C(=O)O)c2ccccc2)cc(OC)c1O`, 85%; with `O=C(O)/C(=C/c1cc(Br)c(O)c(Br)c1)c1ccccc1`, 23.9%.

In the next data set the target is T1, Tyrosinase (Mus musculus). Conditions: 400 uM.
Compound `OC[C@H]1O[C@@H](Oc2ccc(O)cc2)[C@H](O)[C@@H](O)[C@@H]1O` yielded an inhibition of 42.6%.

Source of the values: ChEMBL document CHEMBL4392862, “Antioxidant, anti-tyrosinase and anti-melanogenic effects of (E)-2,3-diphenylacrylic acid derivatives” (Bioorg Med Chem, 2019).
